Experimental findings from ChEMBL document CHEMBL2029228, “Antimalarial activity of 9a-N substituted 15-membered azalides with improved in vitro and in vivo activity over azithromycin” (J Med Chem, 2012) are described below.

Molecules are shown by their SMILES.

In assay [1] the test system is Plasmodium falciparum. Kind of assay: Antimalarial activity against mefloquine-resistant Plasmodium falciparum TM91C235 assessed as [3H]hypoxanthine incorporation after 48 hrs. Format: functional, organism-based. Put shortly:
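Tritiated hypoxanthine incorporation assay (Desjardins method, Milhous modification) with 48 h drug exposure. Uses P. falciparum clone TM91C235 (Southeast Asian, mefloquine-resistant). Compounds 2-fold diluted over 11 concentrations. IC50 derived by nonlinear logistic dose-response fitting, averaged where multiple runs were done.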

Assay [2] relates to HepG2. Kind of assay: Cytotoxicity against human HepG2 cells after 24 hrs by MTS assay. Format: cell-based. The conditions noted are these: HepG2, 24 h. Put shortly: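 HepG2 cells kept in RPMI 1640 with 10% FBS plus antibiotics at 37 °C, 5% CO₂. 50 000 cells per well exposed to 10 two-fold serial dilutions for 24 h. MTS reagent then added for 2 h more, absorbance read at 490 nm, IC50 derived.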
On the technique in general: Formazan colour is commonly taken as a measure of viable cells.

Take `CC[C@H]1OC(=O)[C@H](C)[C@@H](O[C@H]2C[C@@](C)(OC)[C@@H](O)[C@H](C)O2)[C@H](C)[C@@H](O[C@@H]2O[C@H](C)C[C@H](N(C)C)[C@H]2O)[C@](C)(O)C[C@@H](C)CN(CCCNCCCc2ccccc2)[C@H](C)[C@@H](O)[C@]1(C)O`: the IC50 was determined as 0.106 µM in assay [1] and 40 µM in assay [2].
Consider `CC[C@H]1OC(=O)[C@H](C)[C@@H](O[C@H]2C[C@@](C)(OC)[C@@H](O)[C@H](C)O2)[C@H](C)[C@@H](O[C@@H]2O[C@H](C)C[C@H](N(C)C)[C@H]2O)[C@](C)(O)C[C@@H](C)CN(CCCNC(=O)CCCc2ccccc2)[C@H](C)[C@@H](O)[C@]1(C)O`, for which the IC50 is 0.085 µM in assay [1] and greater than 50 µM in assay [2].
Regarding `CC[C@H]1OC(=O)[C@H](C)[C@@H](O[C@H]2C[C@@](C)(OC)[C@@H](O)[C@H](C)O2)[C@H](C)[C@@H](O[C@@H]2O[C@H](C)C[C@H](N(C)C)[C@H]2O)[C@](C)(O)C[C@@H](C)CN(CCCNc2cc(C)nc3ccc(OC)cc23)[C@H](C)[C@@H](O)[C@]1(C)O`, the IC50 in assay [1] is 0.854 µM; in assay [2], greater than 50 µM.
With `CC[C@H]1OC(=O)[C@H](C)[C@@H](O)[C@H](C)[C@@H](O[C@@H]2O[C@H](C)C[C@H](N(C)C)[C@H]2O)[C@](C)(O)C[C@@H](C)CN(CCCNc2ccnc3cc(Cl)ccc23)[C@H](C)[C@@H](O)[C@]1(C)O`, the IC50 in assay [1] turned out to be 0.013 µM; in assay [2], 35 µM.
As for `CCOc1ccc2ccccc2c1CNCCCN1C[C@H](C)C[C@@](C)(O)[C@H](O[C@@H]2O[C@H](C)C[C@H](N(C)C)[C@H]2O)[C@@H](C)[C@H](O[C@H]2C[C@@](C)(OC)[C@@H](O)[C@H](C)O2)[C@@H](C)C(=O)O[C@H](CC)[C@@](C)(O)[C@H](O)[C@H]1C`, the IC50 in assay [1] turned out to be 0.026 µM; in assay [2] it was 7 µM.
For the compound `CC[C@H]1OC(=O)[C@H](C)[C@@H](O[C@H]2C[C@@](C)(OC)[C@@H](O)[C@H](C)O2)[C@H](C)[C@@H](O[C@@H]2O[C@H](C)C[C@H](N(C)C)[C@H]2O)[C@](C)(O)C[C@@H](C)CN(CCC(=O)NCc2cccc3ccccc23)[C@H](C)[C@@H](O)[C@]1(C)O`, the concentration for half-maximal inhibition (IC50) in assay [1] is 0.079 µM; in assay [2] it was 49 µM.
Turning to `CC[C@H]1OC(=O)[C@H](C)[C@@H](O[C@H]2C[C@@](C)(OC)[C@@H](O)[C@H](C)O2)[C@H](C)[C@@H](O[C@@H]2O[C@H](C)C[C@H](N(C)C)[C@H]2O)[C@](C)(O)C[C@@H](C)CN(CCCNCc2ccc3ccccc3n2)[C@H](C)[C@@H](O)[C@]1(C)O`, the IC50 in assay [1] was determined as 0.062 µM; in assay [2], 28 µM.
As to `CC[C@H]1OC(=O)[C@H](C)[C@@H](O)[C@H](C)[C@@H](O)[C@](C)(O)C[C@@H](C)CN(CCCNC(=O)c2ocnc2C)[C@H](C)[C@@H](O)[C@]1(C)O`, the IC50 in assay [1] was greater than 21.3 µM.
Consider `CC[C@H]1OC(=O)[C@H](C)[C@@H](O[C@H]2C[C@@](C)(OC)[C@@H](O)[C@H](C)O2)[C@H](C)[C@@H](O[C@@H]2O[C@H](C)C[C@H](N(C)C)[C@H]2O)[C@](C)(O)C[C@@H](C)CN(CCCNCc2cccc3ccccc23)[C@H](C)[C@@H](O)[C@]1(C)O`, for which the IC50 was found to be 0.025 µM in assay [1] and 10 µM in assay [2].
For `CC[C@H]1OC(=O)[C@H](C)[C@@H](O[C@H]2C[C@@](C)(OC)[C@@H](O)[C@H](C)O2)[C@H](C)[C@@H](O[C@@H]2O[C@H](C)C[C@H](N(C)C)[C@H]2O)[C@](C)(O)C[C@@H](C)CN(CCC(=O)NCCc2ccccc2)[C@H](C)[C@@H](O)[C@]1(C)O`, in that order: 0.367 µM and greater than 50 µM.
With `CC[C@H]1OC(=O)[C@H](C)[C@@H](O[C@H]2C[C@@](C)(OC)[C@@H](O)[C@H](C)O2)[C@H](C)[C@@H](O[C@@H]2O[C@H](C)C[C@H](N(C)C)[C@H]2O)[C@](C)(O)C[C@@H](C)CN(CCCNc2ncnc3[nH]cnc23)[C@H](C)[C@@H](O)[C@]1(C)O`, the IC50 was greater than 6.4 µM in assay [1] and greater than 50 µM in assay [2].
On to `CC[C@H]1OC(=O)[C@H](C)[C@@H](O)[C@H](C)[C@@H](O[C@@H]2O[C@H](C)C[C@H](N(C)C)[C@H]2O)[C@](C)(O)C[C@@H](C)CN(CCCNC(=O)[C@H](C)c2ccc3cc(OC)ccc3c2)[C@H](C)[C@@H](O)[C@]1(C)O`, for which the IC50 in assay [1] was 0.52 µM.
`CC[C@H]1OC(=O)[C@H](C)[C@@H](O[C@H]2C[C@@](C)(OC)[C@@H](O)[C@H](C)O2)[C@H](C)[C@@H](O[C@@H]2O[C@H](C)C[C@H](N(C)C)[C@H]2O)[C@](C)(O)C[C@@H](C)CN(CCC(=O)NCCCCc2ccccc2)[C@H](C)[C@@H](O)[C@]1(C)O`: the results for the IC50 in assay [1] and in assay [2] were 0.162 µM and 40 µM, respectively.
On to `CC[C@H]1OC(=O)[C@H](C)[C@@H](O)[C@H](C)[C@@H](O[C@@H]2O[C@H](C)C[C@H](N(C)C)[C@H]2O)[C@](C)(O)C[C@@H](C)CN(CCCNCc2ccc3ccccc3n2)[C@H](C)[C@@H](O)[C@]1(C)O`, for which, in assay [1], the IC50 came to 0.164 µM.
Regarding `CC[C@H]1OC(=O)[C@H](C)[C@@H](O)[C@H](C)[C@@H](O[C@@H]2O[C@H](C)C[C@H](N(C)C)[C@H]2O)[C@](C)(O)C[C@@H](C)CN(CCCNCc2cccnc2)[C@H](C)[C@@H](O)[C@]1(C)O`, the figures for the IC50 in assay [1] and in assay [2] were 2.51 µM and greater than 50 µM, respectively.
On to `CC[C@H]1OC(=O)[C@H](C)[C@@H](O[C@H]2C[C@@](C)(OC)[C@@H](O)[C@H](C)O2)[C@H](C)[C@@H](O[C@@H]2O[C@H](C)C[C@H](N(C)C)[C@H]2O)[C@](C)(O)C[C@@H](C)CN(CCC(=O)NCc2ccccc2)[C@H](C)[C@@H](O)[C@]1(C)O`, for which the IC50 in assay [1] was 0.261 µM; in assay [2] it was greater than 50 µM.
As to `CC[C@H]1OC(=O)[C@H](C)[C@@H](O[C@H]2C[C@@](C)(OC)[C@@H](O)[C@H](C)O2)[C@H](C)[C@@H](O[C@@H]2O[C@H](C)C[C@H](N(C)C)[C@H]2O)[C@](C)(O)C[C@@H](C)CN(CCCNCc2cccnc2)[C@H](C)[C@@H](O)[C@]1(C)O`, the IC50 in assay [1] is 0.391 µM; in assay [2], greater than 50 µM.
Consider `CC[C@H]1OC(=O)[C@H](C)[C@@H](O[C@H]2C[C@@](C)(OC)[C@@H](O)[C@H](C)O2)[C@H](C)[C@@H](O[C@@H]2O[C@H](C)C[C@H](N(C)C)[C@H]2O)[C@](C)(O)C[C@@H](C)CN(CCCNCCCCc2ccccc2)[C@H](C)[C@@H](O)[C@]1(C)O`, for which the IC50 worked out at 0.051 µM in assay [1] and 16 µM in assay [2].
Regarding `CC[C@H]1OC(=O)[C@H](C)[C@@H](O[C@H]2C[C@@](C)(OC)[C@@H](O)[C@H](C)O2)[C@H](C)[C@@H](O[C@@H]2O[C@H](C)C[C@H](N(C)C)[C@H]2O)[C@](C)(O)C[C@@H](C)CN(CCCNCc2ccccc2)[C@H](C)[C@@H](O)[C@]1(C)O`, the IC50 in assay [1] was 0.104 µM; in assay [2], greater than 50 µM.
The corresponding values for `CC[C@H]1OC(=O)[C@H](C)[C@@H](O[C@H]2C[C@@](C)(OC)[C@@H](O)[C@H](C)O2)[C@H](C)[C@@H](O[C@@H]2O[C@H](C)C[C@H](N(C)C)[C@H]2O)[C@](C)(O)C[C@@H](C)CN(CCCNC(=O)[C@H](C)c2ccc3cc(OC)ccc3c2)[C@H](C)[C@@H](O)[C@]1(C)O` are 0.058 µM and 20 µM.
On to `CC[C@H]1OC(=O)[C@H](C)[C@@H](O)[C@H](C)[C@@H](O[C@@H]2O[C@H](C)C[C@H](N(C)C)[C@H]2O)[C@](C)(O)C[C@@H](C)CN(CCCNCc2ccncc2)[C@H](C)[C@@H](O)[C@]1(C)O`, for which the IC50 in assay [1] is 3.89 µM; in assay [2], greater than 50 µM.
For the compound `CC[C@H]1OC(=O)[C@H](C)[C@@H](O[C@H]2C[C@@](C)(OC)[C@@H](O)[C@H](C)O2)[C@H](C)[C@@H](O[C@@H]2O[C@H](C)C[C@H](N(C)C)[C@H]2O)[C@](C)(O)C[C@@H](C)CN(CCCNC(=O)Cc2ccc3ccccc3c2)[C@H](C)[C@@H](O)[C@]1(C)O`, the IC50 is 0.079 µM in assay [1] and 40 µM in assay [2].
Take `CC[C@H]1OC(=O)[C@H](C)[C@@H](O[C@H]2C[C@@](C)(OC)[C@@H](O)[C@H](C)O2)[C@H](C)[C@@H](O[C@@H]2O[C@H](C)C[C@H](N(C)C)[C@H]2O)[C@](C)(O)C[C@@H](C)CN(CCCNC(=O)Cc2ccccc2)[C@H](C)[C@@H](O)[C@]1(C)O`: the IC50 in assay [1] is 0.233 µM; in assay [2], greater than 50 µM.
In the case of `CC[C@H]1OC(=O)[C@H](C)[C@@H](O[C@H]2C[C@@](C)(OC)[C@@H](O)[C@H](C)O2)[C@H](C)[C@@H](O[C@@H]2O[C@H](C)C[C@H](N(C)C)[C@H]2O)[C@](C)(O)C[C@@H](C)CN(CCCNCc2ccccn2)[C@H](C)[C@@H](O)[C@]1(C)O`, in assay [1], the IC50 was 1.48 µM.
Regarding `CC[C@H]1OC(=O)[C@H](C)[C@@H](O)[C@H](C)[C@@H](O[C@@H]2O[C@H](C)C[C@H](N(C)C)[C@H]2O)[C@](C)(O)C[C@@H](C)CN(CCCNCc2cnc3ccccc3c2)[C@H](C)[C@@H](O)[C@]1(C)O`, the IC50 in assay [1] came to 0.201 µM.
With `CC[C@H]1OC(=O)[C@H](C)[C@@H](O[C@H]2C[C@@](C)(OC)[C@@H](O)[C@H](C)O2)[C@H](C)[C@@H](O[C@@H]2O[C@H](C)C[C@H](N(C)C)[C@H]2O)[C@](C)(O)C[C@@H](C)CN(CCCNC(=O)Cc2cccc3ccccc23)[C@H](C)[C@@H](O)[C@]1(C)O`, in assay [1], the IC50 stood at 0.062 µM.
The same measure, in the same setting: as for `CC[C@H]1OC(=O)[C@H](C)[C@@H](O[C@H]2C[C@@](C)(OC)[C@@H](O)[C@H](C)O2)[C@H](C)[C@@H](O[C@@H]2O[C@H](C)C[C@H](N(C)C)[C@H]2O)[C@](C)(O)C[C@@H](C)CN(CCCNC(=O)c2ocnc2C)[C@H](C)[C@@H](O)[C@]1(C)O`, the figure is 0.878 µM; as for `CC[C@H]1OC(=O)[C@H](C)[C@@H](O)[C@H](C)[C@@H](O[C@@H]2O[C@H](C)C[C@H](N(C)C)[C@H]2O)[C@](C)(O)C[C@@H](C)CN(CCCNC(=O)Cc2cccc3ccccc23)[C@H](C)[C@@H](O)[C@]1(C)O`, 1.37 µM.

As usually defined, the IC50 is the point on the concentration scale where inhibition reaches its midpoint.
